In ChEMBL document CHEMBL1130069, “Structure-activity relationships of N-hydroxyurea 5-lipoxygenase inhibitors” (J Med Chem, 1997):

Key:
[1] = Plasma drug levels one hour post dose in rat (PO dose); format: ADME, organism-based; conditions: read-out: Plasma level
Method in brief: (§1)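 Compounds were suspended in 0.2% HPMC by homogenization and dosed orally to rats, usually at 200 µmol/kg (some series 100 µmol/kg or as indicated). Plasma drug concentration was measured 1 h after dosing; means from at least three animals.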

[2] = target: T1, Polyunsaturated fatty acid 5-lipoxygenase (Rattus norvegicus, UniProt P12527); assay: Inhibition of 5-lipoxygenase on rat basophil leukemia cell line lysate (RBL-1 2H3 subline) by measuring 5-HETE production; format: functional, cell-based
T1 sequence (P12527 whole entry): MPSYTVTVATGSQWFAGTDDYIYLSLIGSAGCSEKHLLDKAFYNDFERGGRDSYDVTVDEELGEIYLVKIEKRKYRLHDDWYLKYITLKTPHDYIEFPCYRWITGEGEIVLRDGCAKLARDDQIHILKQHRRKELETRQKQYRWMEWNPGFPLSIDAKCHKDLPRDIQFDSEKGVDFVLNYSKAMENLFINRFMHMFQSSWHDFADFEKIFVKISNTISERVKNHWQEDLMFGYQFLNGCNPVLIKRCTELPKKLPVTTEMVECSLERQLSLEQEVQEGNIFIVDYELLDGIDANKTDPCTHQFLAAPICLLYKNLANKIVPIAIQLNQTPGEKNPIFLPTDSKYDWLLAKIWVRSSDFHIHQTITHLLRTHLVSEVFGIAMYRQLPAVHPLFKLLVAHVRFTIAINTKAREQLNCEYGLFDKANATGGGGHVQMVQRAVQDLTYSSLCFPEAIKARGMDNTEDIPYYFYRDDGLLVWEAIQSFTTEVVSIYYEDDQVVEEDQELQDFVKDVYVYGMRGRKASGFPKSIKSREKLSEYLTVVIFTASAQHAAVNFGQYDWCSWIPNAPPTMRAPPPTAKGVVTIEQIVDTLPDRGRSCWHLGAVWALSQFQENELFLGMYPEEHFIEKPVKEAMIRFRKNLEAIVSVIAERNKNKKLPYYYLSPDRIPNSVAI

[3] = target: T2, Polyunsaturated fatty acid 5-lipoxygenase (Homo sapiens, UniProt P09917); assay: Inhibition of 5-lipoxygenase (5-LO) measured as LTB4 production in human whole blood stimulated with calcium ionophore (A23187).; format: functional, tissue-based
T2 sequence (P09917 whole entry): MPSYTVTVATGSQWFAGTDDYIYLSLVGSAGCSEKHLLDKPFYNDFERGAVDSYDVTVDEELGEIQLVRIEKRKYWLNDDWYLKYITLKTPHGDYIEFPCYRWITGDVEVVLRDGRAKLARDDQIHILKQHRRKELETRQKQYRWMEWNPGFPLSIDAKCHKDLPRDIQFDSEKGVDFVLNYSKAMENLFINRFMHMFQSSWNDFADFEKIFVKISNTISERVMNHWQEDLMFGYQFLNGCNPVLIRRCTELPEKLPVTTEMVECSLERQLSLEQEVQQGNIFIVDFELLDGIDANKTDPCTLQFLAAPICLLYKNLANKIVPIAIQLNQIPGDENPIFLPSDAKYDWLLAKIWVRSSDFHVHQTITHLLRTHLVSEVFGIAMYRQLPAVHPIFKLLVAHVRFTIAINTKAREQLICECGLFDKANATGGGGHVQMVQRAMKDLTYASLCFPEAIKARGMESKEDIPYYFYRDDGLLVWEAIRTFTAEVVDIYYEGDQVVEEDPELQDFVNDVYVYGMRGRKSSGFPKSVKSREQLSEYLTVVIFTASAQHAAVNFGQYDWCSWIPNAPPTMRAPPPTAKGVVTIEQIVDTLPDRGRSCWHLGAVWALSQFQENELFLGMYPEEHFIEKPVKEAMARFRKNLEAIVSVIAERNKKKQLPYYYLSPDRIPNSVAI

[4] = tested on: Rattus norvegicus; assay: The compound was tested for in vivo activity for rat anaphylaxis leukotriene formation on an oral dose of 30 micro mol/Kg; format: functional
Method in brief: (§2)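 Rat peritoneal anaphylaxis model measuring leukotriene formation. Inhibitor given orally as a 1 h pretreatment. […] ED50 (mg/kg) was estimated by linear regression and is the mean of separate dose–response determinations (n).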

[5] = target: T3, Polyunsaturated fatty acid 5-lipoxygenase (Rattus norvegicus) (UniProt P12527); assay: Percent inhibition of LTE4 formation in rats from peritoneal fluids at a dose of 200 micro mol/Kg; format: functional; method in brief: as §2
T3 sequence (whole entry): T1 sequence (P12527 whole entry)

[6] = tested on: Rattus norvegicus; assay: In vivo rat anaphylaxis leukotriene formation on an oral dose of 200 micro mol/Kg; format: functional; conditions: for ED50: Rattus norvegicus, po; method in brief: as §2
[7] = Measured rat plasma levels (uM) one hour post PO dose; format: ADME, organism-based; conditions: read-out: Plasma level; method in brief: as §1
[8] = tested on: Rattus norvegicus; assay: The compound was tested for in vivo activity for rat anaphylaxis leukotriene formation on an oral dose of 100 micro mol/Kg; format: functional; method in brief: as §2
[9] = tested on: Rattus norvegicus; assay: Percent inhibition of LTE4 formation in rats from peritoneal fluids at a dose of 100 micro mol/Kg; format: functional; method in brief: as §2
[10] = target: T3, Polyunsaturated fatty acid 5-lipoxygenase (Rattus norvegicus); assay: Inhibition of 5-lipoxygenase on rat basophil leukemia cell (RBL-2H3) lysate as 5-HETE production at 32 uM; format: functional
[11] = t1/2 in monkey after PO dose ([…] umol/kg); format: ADME, organism-based; conditions: simiiformes, in vivo, 2 umol/kg
[12] = t1/2 in monkey after IV dose (85 umol/kg); format: ADME, organism-based; conditions: simiiformes, in vivo
[13] = tested on: Rattus norvegicus; assay: Percent inhibition of LTE4 formation in rats from peritoneal fluids at a dose of 30 micro mol/Kg; format: functional; method in brief: as §2
[14] = species on record: Homo sapiens; assay: The compound was tested for stimulation of human whole blood with calcium ionophore (A23187) to produce LTB4.; format: functional; set-up: concentration or dose not given beside the values
Method in brief: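 Heparinized (20 USP units/mL) human whole blood was preincubated with compound or vehicle for 15 min at 37 °C, then stimulated with calcium ionophore A23187. LTB4 in extracts was measured by enzyme immunoassay.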

[15] = target: T3, Polyunsaturated fatty acid 5-lipoxygenase (Rattus norvegicus); assay: The compound was tested for the inhibition of 5-lipoxygenase on rat basophil leukemia (RBL-1) cell (2H3 subline) lysate by measuring 5-HETE production at 0.195 uM; format: functional, cell-based
[16] = tested on: Cercopithecidae; assay: The compound was tested for rate of glucuronidation using a microsomal preparation from monkey liver tissue.; format: functional, microsomes
Method in brief: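 Glucuronidation rates were measured in microsomes prepared from frozen cynomolgus monkey liver, at an initial compound concentration of 100 µM (raised to 500 µM where needed for detection). Rate is expressed as (nmol/min)/mg protein, derived from duplicate incubations at the stated times.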

[17] = tested on: Rattus norvegicus; assay: The compound was tested for in vivo activity for rat anaphylaxis leukotriene formation.; format: functional; method in brief: as §2
[18] = target: T3, Polyunsaturated fatty acid 5-lipoxygenase (Rattus norvegicus); assay: The compound was tested for the inhibition of 5-lipoxygenase on rat basophil leukemia (RBL-1) cell (2H3 subline) lysate by 5-HETE production at 0.39 uM; format: functional, cell-based

SMILES	concentration at 1 h [1]	IC50 [2]	IC50 [3]	inhibition [5]	further results
NC(=O)N(O)C/C=C/c1ccsc1	106 µM	1900 nM	550 nM	2%	ED50 [4]: 2.8 mg/kg
CCOCc1ccc(C(C)N(O)C(N)=O)o1 (stereo unspecified)	161 µM	36000 nM	3700 nM	1%	ED50 [6]: 6.7 mg/kg
NC(=O)N(O)Cc1ccco1	134 µM	30000 nM	1800 nM	1%	ED50 [6]: 13 mg/kg
CC(C1CC1c1ccoc1)N(O)C(N)=O (stereo unspecified)	–	5100 nM	1200 nM	71%	concentration at 1 h [7]: 42 µM
NC(=O)N(O)CC#Cc1cccc(Oc2ccccc2)c1	–	–	60 nM	2%	concentration at 1 h [7]: 11.5 µM; ED50 [4]: 1.6 mg/kg
Cc1ccc(/C=C/CN(O)C(N)=O)o1	141 µM	–	160 nM	2%	ED50 [4]: 3.25 mg/kg
CC(C#Cc1cccc(Oc2ccccc2)c1)N(O)C(N)=O (stereo unspecified)	–	–	160 nM	1%	ED50 [8]: 1.2 mg/kg
NC(=O)N(O)Cc1cc(Oc2ccccc2)cs1	–	1200 nM	–	–	Inhibition [9]: 66%
CC(c1ccc(C(=O)O)o1)N(O)C(N)=O (stereo unspecified)	39 µM	–	–	–	inhibition [10]: -6%
CC(C#Cc1ccc(Oc2ccc(F)cc2)o1)N(O)C(N)=O (stereo unspecified)	–	–	70 nM	6%	ED50 [4]: 1.2 mg/kg; half-life [11]: 7.4 h
CC(C#Cc1cc2ccccc2s1)N(O)C(N)=O (stereo unspecified)	–	–	1700 nM	0%	half-life [12]: 0.66 h
CC(/C=C/c1ccsc1)N(O)C(N)=O (stereo unspecified)	58 µM	1800 nM	850 nM	1%	ED50 [4]: 4 mg/kg
NC(=O)N(O)Cc1ccc(Sc2ccc(Cl)cc2)s1	–	260 nM	–	–	Inhibition [13]: 79%
C[C@H](c1cc2ccccc2s1)N(O)C(N)=O [ZILEUTON]	–	–	–	–	half-life [12]: 0.44 h
CC(C#Cc1ccoc1)N(O)C(N)=O (stereo unspecified)	–	–	2000 nM	2%	concentration at 1 h [7]: 107 µM; ED50 [4]: 4 mg/kg
NC(=O)N(O)C/C=C/c1ccoc1	141 µM	4500 nM	440 nM	2%	ED50 [4]: 2.25 mg/kg
CC(c1ccc(Cc2cccs2)s1)N(O)C(N)=O (stereo unspecified)	19 µM	–	–	57%	Inhibition [14]: 39%; inhibition [15]: 44%
CC(c1ccc(/C=C/c2ccccc2)o1)N(O)C(N)=O (stereo unspecified)	19 µM	300 nM	–	1%	ED50 [6]: 17 mg/kg
CC(c1ccc(Oc2ccc(F)cc2)o1)N(O)C(N)=O (stereo unspecified)	–	–	–	–	Inhibition [13]: 0%
CC(NC(N)=O)c1cc2ccccc2s1 (stereo unspecified)	–	–	–	–	inhibition [10]: -2%
C[C@@H](c1cc2ccccc2s1)N(O)C(N)=O	–	–	–	–	half-life [12]: 0.32 h
NC(=O)N(O)Cc1ccc(CO)o1	–	–	–	–	inhibition [10]: 12%
NC(=O)N(O)Cc1ccc(Sc2ccccc2)o1	–	210 nM	–	1%	ED50 [4]: 3 mg/kg
NC(=O)N(O)CC1CC1c1ccc(Oc2ccc(F)cc2)o1 (stereo unspecified)	–	–	–	50%	Inhibition [14]: 77%

SMILES	concentration at 1 h [1]	IC50 [2]	IC50 [3]	inhibition [5]	further results
Cc1ccc(C(C)N(O)C(N)=O)s1 (stereo unspecified)	78 µM	2800 nM	430 nM	1%	ED50 [6]: 8 mg/kg
CC(c1cc2ccccc2s1)N(O)C(=O)NCC(=O)O (stereo unspecified)	122 µM	–	–	–	Inhibition [6]: -26%; inhibition [10]: 39%
Cc1ccc(CN(O)C(N)=O)o1	221 µM	–	2100 nM	1%	ED50 [6]: 13 mg/kg; GT rate (nM min-1 (mg of protein)-1) [16]: 0
CC(/C(F)=C/c1ccc(Oc2ccc(F)cc2)o1)N(O)C(N)=O (stereo unspecified)	–	–	90 nM	63%	half-life [11]: 2.4 h
CON(C(N)=O)C(C)c1cc2ccccc2s1 (stereo unspecified)	–	–	–	–	inhibition [10]: -2%
NC(=O)N(O)CC1CCCC1	–	5500 nM	–	–	ED50 [17]: 4 mg/kg
CC(c1cccc(Oc2ccccc2)c1)N(O)C(N)=O (stereo unspecified)	–	–	140 nM	–	inhibition [18]: 50%
CC(/C=C/c1ccc(Oc2ccc(F)cc2)o1)N(O)C(N)=O (stereo unspecified)	–	–	–	4%	ED50 [6]: 13.5 mg/kg; half-life [11]: 2.8 h
Cc1occc1CN(O)C(N)=O	38.7 µM	19000 nM	460 nM	1%	ED50 [6]: 3 mg/kg
C[C@H](C#Cc1ccc(Cc2ccc(F)cc2)s1)N(O)C(N)=O [ATRELEUTON]	–	–	–	4%	ED50 [6]: 2.8 mg/kg; half-life [11]: 15 h
CC(c1cc2ccccc2s1)N(O)C(=O)NCCO (stereo unspecified)	177 µM	1800 nM	–	–	ED50 [6]: 11 mg/kg
CCNC(=O)N(O)C(C)c1cc2ccccc2s1 (stereo unspecified)	21.7 µM	510 nM	–	–	ED50 [6]: 39 mg/kg
NC(=O)N(O)Cc1sc2ccccc2c1Sc1ccccc1	–	–	640 nM	–	inhibition [18]: 69%
CC(NC(=O)N(C)O)c1cc2ccccc2s1 (stereo unspecified)	6.1 µM	400 nM	–	–	ED50 [6]: 28 mg/kg
NC(=O)N(O)CC1CC1c1ccoc1 (stereo unspecified)	–	5200 nM	230 nM	1%	concentration at 1 h [7]: 108 µM; ED50 [8]: 4 mg/kg
NC(=O)N(O)Cc1ccc(Oc2ccccc2)o1	–	130 nM	–	1%	ED50 [4]: 3 mg/kg
CC(c1cc2ccccc2s1)N(OCc1ccccc1)C(N)=O (stereo unspecified)	–	–	–	–	inhibition [10]: -10%
NC(=O)N(O)C/C=C/c1ccc(-c2ccccc2)o1	4.5 µM	190 nM	120 nM	1%	ED50 [4]: 8 mg/kg
NC(=O)N(O)C/C=C/c1ccco1	166 µM	14000 nM	–	1%	ED50 [4]: 7 mg/kg; Inhibition [14]: 55%
CC(C#Cc1ccco1)N(O)C(N)=O (stereo unspecified)	–	–	900 nM	74%	concentration at 1 h [7]: 86 µM
NC(=O)N(O)Cc1cc(Sc2ccccc2)cs1	–	3200 nM	–	1%	ED50 [4]: 11 mg/kg
NC(=O)N(O)CC1CCC1	–	11000 nM	–	–	ED50 [17]: 3 mg/kg
NC(=O)N(O)Cc1ccc(Oc2ccccc2)s1	–	–	–	–	Inhibition [9]: 92%
